Compounds with a hit are over-represented: about 3.8% of the library has one in this group of screens.
SDO1 yeast rescue: compounds rescuing growth of sdo1-depleted yeast, bone marrow failure model; z-score at 10 µM; AID 817; S. cerevisiae sdo1-depleted JHY4D growth rescue, OD600 30 h; hits give high values; pdr5 snq2 efflux-pump mutant strain; hit rate 0.21% among 140,000;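 active = z-score above 3 at both the 24 hr and the 30 hr optical density reads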
Yeast growth inh: chemicals that inhibit yeast BB579 growth in restrictive medium (lifespan-shortening candidates) | S. cerevisiae BB579 growth, OD615, 48 h | hit rate 0.51% among 140,000 | inhibition, % at 10 µM;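 active = inhibition above a set limit, 3 SD over the mean compound inhibition, cut at about 44% in these data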
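System: Saccharomyces cerevisiae DeaD strain BB579, replicative lifespan model yeast | Buffer or medium: Restrictive glucose-based CSMM-D medium | Times: 4 h preincubation and 48 h exposure at 30 °C | Detection: OD615 turbidity measurement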
Measles CPE: protection of cells from measles virus | Measles virus-infected cells, CPE protection, absorbance | protection (pct of control), % at 4 µM | hit rate 1.5% among 140,000; in the data active = protection mostly above about 24%, no sharp cut-off; inactive = mostly below about 26%
Yeast life ext: extends the lifespan of yeast; hit rate 0.68% among 130,000; inhibition of the nicotinamide effect, % at 10 µM; S. cerevisiae growth with nicotinamide, OD615; deaD strain in restrictive glucose medium;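 active = inhibition above a set limit, placed 3 SD over the median of all compounds, cut at about 26% in these data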
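Test system – modified budding yeast, DeaD strain · Compound – single dose 10 µM compound, 0.25% DMSO · Times – culture preincubation 4 h, compound exposure 48 h, both 30 °C · Detection – optical density (absorbance) at 615 nm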
RAM inhibit: inhibitors of the yeast RAM network. S. cerevisiae dse1pr::URA3 reporter, 5-FOA growth OD615, 2 d; analog-sensitive cbk1-as2 kinase mutant strain. inhibition, % at 50 µM. hit rate 1.8% among 190,000. AID 868;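 active = inhibition above a set limit, 3 SD over mean compound inhibition, cut at about 8.4% in these data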;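 note: inhibition rescues growth on 5-FOA so higher OD means more RAM inhibition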
Of the large screens only hits and unclear results are named; the others gave an inactive call.

CCOC(=O)C(C)(C)N(Cc1ccc(C)cc1)S(=O)(=O)c1ccc(Cl)c([N+](=O)[O-])c1	RAM inhibit 9.8
O=C(Nc1cc(C(F)(F)F)ccc1N1CCCCC1)c1ccco1	none
Cc1cc(C)cc(NC(=O)CSc2cc(C(=O)c3nccn3C)c3ccccc3n2)c1	none
O=C(OCC(=O)N1CCCc2ccccc21)c1cccnc1Cl	Measles CPE 39
COc1ccc(S(=O)(=O)n2oc(=O)cc2-c2ccccc2)cc1OC	Yeast growth inh 56.9
Cc1nnc(SCC(=O)Nc2nc(C(C)(C)C)cs2)s1	Measles CPE 54.3
CC(=O)Nc1ccc(NC(=O)CSc2nnc(-c3ccccc3)n2Cc2ccc3c(c2)OCO3)cc1	RAM inhibit 8.6
O=C1CN(CC(=O)N2CCCCC2)c2ccccc2O1	Yeast growth inh 46.3
Cc1cccc(NC(=O)N2CCC(NC(=O)c3ccccc3C)CC2)c1	RAM inhibit 9.6
N#CC1=C(N)OC2=C(C(=O)CC(c3ccccc3)C2)C1c1ccoc1 (centres undefined)	Measles CPE 30.4
CC(=O)C1=C(C)N(Cc2ccccc2)C(=O)N[C@H]1c1cccc(C(F)(F)F)c1	none
c1coc(CN(Cc2ccco2)c2ncnc3c2oc2ccccc23)c1	none (no result: Yeast life ext)
Cn1c(Cl)c(/C=N/OC(=O)C2CC2)c2ccccc21	none (no result: SDO1 yeast rescue, Yeast growth inh, Measles CPE, Yeast life ext)
CC1(C)Cc2ccccc2-c2nnc(SCC(=O)Nc3ccc4c(c3)OCO4)n21	Yeast life ext 81
Cc1ccc(-n2nnnc2/C=C\Nc2cc(C)on2)cc1	none
O=C(Nc1ccc2nc3n(c(=O)c2c1)CCCC3)c1cccc([N+](=O)[O-])c1	RAM inhibit 8.8
O=C(CNCC1(N2CCOCC2)CCCCC1)Nc1ccc(Cl)cc1	none (no result: SDO1 yeast rescue, Yeast growth inh, Measles CPE, Yeast life ext)
CC1CCCCN1C(=O)Cn1cc(C=O)c2ccccc21 (centres undefined)	none
O=C(CSc1nnc(Cc2ccccc2)o1)Nc1ccc2c(c1)OCO2	Measles CPE 20
Cc1cccc(-n2c(CNC(=O)c3ccc(S(=O)(=O)N4CCCC4)cc3)n[nH]c2=S)c1	Measles CPE 36
COc1ccc(N2CCN(C(=S)Nc3cccc(C)c3C)CC2)cc1	RAM inhibit 10
COc1coc(C(O)CN)cc1=O (centres undefined)	none
CCCCCCCCC(=O)N/N=C/c1ccccn1	none
COc1cc(C(C)=O)ccc1OCC(=O)c1cc(C)n(C2CC2)c1C	none
CCOC(=O)C1(Cc2ccc(Cl)cc2)CCN(C(=O)c2cscn2)CC1	none (no result: SDO1 yeast rescue, Yeast growth inh, Measles CPE, Yeast life ext)
CC(C)NC(=O)NC(=O)COc1ccc(Br)cc1Br	none
Cn1ncc2c(Nc3ccc(-c4ccccc4)cc3)ncnc21	Measles CPE 75.4
CCN(CC)S(=O)(=O)c1c(OC)cc(C)c(Cl)c1C	none (no result: SDO1 yeast rescue, Yeast growth inh, Measles CPE, Yeast life ext)
CCOC(=O)C(=O)Nc1cc(Cl)ccc1C	none
O=C(NCc1ccc2c(c1)OCO2)c1ccc(COc2cccc(Cl)c2)o1	none
Nc1[nH]c(N=NC(=O)c2ccc(Cl)cc2)c2ccccc12	Measles CPE 44.9
Cc1ccc(S(=O)(=O)n2cnc3cc([N+](=O)[O-])ccc32)cc1C	none
O=C(Cn1ccc2ccccc2c1=O)NCCC(=O)N1CCN(c2cccc(Cl)c2)CC1	RAM inhibit 9.7
COc1ccc(OCC(O)CN2CCN(c3ncccn3)CC2)cc1 (centres undefined)	none
Cc1onc(-c2ccccc2Cl)c1C(=O)NC(=S)Nc1ccccc1F	RAM inhibit 11.2 (no result: SDO1 yeast rescue, Yeast growth inh, Measles CPE, Yeast life ext)
Cc1nc(Nc2ccc(Cl)c(Cl)c2)sc1C(=O)Nc1ccccc1	Yeast growth inh 79
Cc1cc(C)nc(SC2CCCCC2NS(=O)(=O)c2ccccc2)n1 (centres undefined)	none
CN(C)c1ccc(C=C(c2nnnn2-c2ccccc2)c2nnnn2-c2ccccc2)cc1	Measles CPE 23
COc1ccc(N2CCN(C(=O)CSc3nnc(-c4ccco4)n3C)CC2)cc1	none (no result: SDO1 yeast rescue, Yeast growth inh, Measles CPE, Yeast life ext)
CCn1c(=O)cc(C(F)(F)F)[nH]c1=S	none (no result: SDO1 yeast rescue, Yeast growth inh, Measles CPE, Yeast life ext)
Cc1cc(C)nc(SCc2cc(=O)c(OC(=O)c3ccc(Cl)c([N+](=O)[O-])c3)co2)n1	Yeast life ext 29.6
CC(C)CN(CC(C)C)C(=S)Nc1ccc(Cl)cc1	none (no result: SDO1 yeast rescue, Yeast growth inh, Measles CPE, Yeast life ext)
Oc1cc(-c2ccccc2)c2ccccc2c1	Yeast growth inh 97
COC(=O)C1=C(O)CSC1=Nc1ccccc1	none
C=CCn1c(SCC(=O)N2CCc3ccccc3C2)nc2sc(C)cc2c1=O	Measles CPE 32.8
Cc1ccc(NC(=O)CN2CCC(NC(=O)Cc3ccccc3)CC2)cc1C	none
O=C(CCNc1cc(Cl)cc(Cl)c1)c1cccs1	Measles CPE 45.2
O=C(COc1ccc(Cl)cc1Cl)NCC(=O)N/N=C/c1c[nH]c2ccccc12	RAM inhibit 9.8
COc1ccccc1OCC(=O)Nc1ccc(S(=O)(=O)N2CCCCCC2)cc1	none
Cc1ccc(S(=O)(=O)n2[nH]c(=O)cc2N)cc1	none (no result: SDO1 yeast rescue, Yeast growth inh, Measles CPE, Yeast life ext)
CCOC(=O)c1c(NC(=O)CSc2ncnc3ccccc23)sc(C)c1C	RAM inhibit 8.9
Cc1cc(N/C=C\c2nnnn2-c2ccc(F)cc2)no1	Measles CPE 33.6
C=CCn1c(SCC(=O)Nc2ccc(C(=O)OC(C)C)cc2)nnc1-c1cccs1	RAM inhibit 8.7
Cc1ccc(-n2nnnc2SCc2nnc(-c3ccccc3Br)o2)c(C)c1	RAM inhibit 11
O=C(N/N=C/c1ccc(O)cc1)c1csc2c1CCCC2	none
CCn1ncc(C2=NOC(C(=O)Nc3c(C)n(C)n(-c4ccccc4)c3=O)C2)c1C (centres undefined)	Yeast growth inh 48.3
CCOc1cc(CNc2ccc(OC)cc2)cc(Br)c1OCC(=O)NC(C)(C)C	none
CCCn1c2ccccc2c2cc(C(=O)O)ccc21	none
O=S(=O)(NCCCN1CCN(c2ccccc2F)CC1)c1cccc2cccnc12	none
N#CCCN1CCN(S(=O)(=O)c2ccc(S(=O)(=O)N3CCOCC3)cc2)CC1	Measles CPE 28
OCCNCCCCOc1ccc(F)cc1	Measles CPE 48.5
COc1ccc(CN=C2NC(=O)CC(C(=O)Nc3cc(C)cc(C)c3)S2)cc1 (centres undefined)	none
O=C(COc1ccccc1)Nc1ccccc1Oc1ccccc1	none
CCOC(=O)c1c(NC(=O)CSc2ccccc2C(=O)O)sc(C)c1C	none (no result: SDO1 yeast rescue, Yeast growth inh, Measles CPE, Yeast life ext)
O=C(O)C1CCCCC1C(=O)Nc1cc(C(F)(F)F)ccc1Cl (centres undefined)	none (no result: SDO1 yeast rescue, Yeast growth inh, Measles CPE, Yeast life ext)
COc1ccc(CN=C2NC(=O)CC(C(=O)Nc3ccc(Cl)cc3)S2)cc1 (centres undefined)	RAM inhibit 9.2
O=C1CC(N2CCOCC2)C(=O)N1CCc1ccccc1 (centres undefined)	none
O=S(=O)(c1ccccc1)c1ncc(C(F)(F)F)cc1Cl	RAM inhibit 9.8 (no result: SDO1 yeast rescue, Yeast growth inh, Measles CPE, Yeast life ext)
CC(C)N=c1scc(-c2cccs2)n1/N=C/c1ccc(O)c(O)c1O	Yeast growth inh 96.2

Screens from PubChem BioAssay.
